Experimental findings from ChEMBL document CHEMBL1152791, “New poly(ADP-ribose) polymerase-1 inhibitors with antioxidant activity based on 4-carboxamidobenzimidazole-2-ylpyrroline and -tetrahydropyridine nitroxides and their precursors” (J Med Chem, 2009) are described below.

The test system of one series is WRL68. Briefly: Inhibition of H2O2-induced cell death in human WRL68 cells after 3 hrs by MTT assay. The format is functional, cell-based. Particulars: WRL68, 3 h. The procedure, abridged:
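WRL-68 cells (ATCC) were grown in DMEM with 10% fetal calf serum at 37 °C and 5% CO2, seeded at 2.5 × 10⁴ cells/well and left overnight. They were then exposed to 0.3 mM H2O2 alone or with 0.02–10 µM compound for 3 h, then 0.5% MTT for 3 h. Formazan was dissolved in acidic isopropanol and read at 550 nm. Runs used ≥6 parallels and were repeated 3 times. IC50 is the concentration (µM) halving H2O2-induced death.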
For orientation: Tetrazolium dyes change colour on reduction, which living cells bring about.

A short description of series [1]: Antioxidant activity assessed as hydroxyl radical scavenging activity by fenton reaction. Format: functional. The procedure, abridged: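 Fenton-type hydroxyl radical generation in 2.5 mL of 20 mM potassium phosphate pH 6.8 with 0.1 mM benzoic acid, 0.1 mM H2O2 and 20 µM Fe2+-EDTA. Hydroxybenzoic acid formation followed by fluorescence (ex 305 nm, em 407 nm). IC50 is the concentration (µM) halving the rate of benzoic acid hydroxylation.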

Series [2] concerns the target Poly [ADP-ribose] polymerase 1 (Rattus norvegicus, UniProt P27008). Put plainly: (§1) Inhibition of rat liver PARP1 by scintillation counting.
For series [3], the target named is Poly [ADP-ribose] polymerase 1 (Rattus norvegicus) (UniProt P27008). Described as §1.
Chain of Poly [ADP-ribose] polymerase 1 (Rattus norvegicus) (P27008 whole entry): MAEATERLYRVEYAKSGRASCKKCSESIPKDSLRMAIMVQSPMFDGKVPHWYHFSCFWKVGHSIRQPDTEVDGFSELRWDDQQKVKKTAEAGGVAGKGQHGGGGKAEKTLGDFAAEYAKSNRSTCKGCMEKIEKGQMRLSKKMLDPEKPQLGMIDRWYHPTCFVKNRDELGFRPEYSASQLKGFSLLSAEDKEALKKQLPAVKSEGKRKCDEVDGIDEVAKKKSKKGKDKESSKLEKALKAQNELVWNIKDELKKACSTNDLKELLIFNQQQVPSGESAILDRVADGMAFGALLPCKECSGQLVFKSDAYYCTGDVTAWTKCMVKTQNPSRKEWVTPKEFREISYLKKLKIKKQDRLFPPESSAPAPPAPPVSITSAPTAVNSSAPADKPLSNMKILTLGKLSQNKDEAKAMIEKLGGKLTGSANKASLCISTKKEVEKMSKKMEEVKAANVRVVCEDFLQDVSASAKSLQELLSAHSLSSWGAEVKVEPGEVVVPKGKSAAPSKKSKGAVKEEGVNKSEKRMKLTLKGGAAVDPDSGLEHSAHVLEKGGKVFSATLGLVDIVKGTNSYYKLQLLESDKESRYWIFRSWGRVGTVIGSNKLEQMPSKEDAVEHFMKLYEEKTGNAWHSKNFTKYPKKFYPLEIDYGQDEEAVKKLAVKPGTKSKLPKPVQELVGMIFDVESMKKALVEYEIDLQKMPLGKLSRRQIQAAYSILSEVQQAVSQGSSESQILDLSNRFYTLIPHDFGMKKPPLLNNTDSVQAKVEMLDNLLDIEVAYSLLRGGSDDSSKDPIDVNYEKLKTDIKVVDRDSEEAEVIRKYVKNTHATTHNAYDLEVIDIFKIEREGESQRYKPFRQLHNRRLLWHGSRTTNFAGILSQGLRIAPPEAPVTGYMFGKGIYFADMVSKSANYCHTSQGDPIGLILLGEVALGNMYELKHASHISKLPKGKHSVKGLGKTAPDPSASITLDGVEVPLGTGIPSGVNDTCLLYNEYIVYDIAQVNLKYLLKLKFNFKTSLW
Series [4] concerns Rattus norvegicus. Briefly: Metabolic stability in Wistar rat assessed as 2-(1-oxyl-2,2,6,6-tetramethyl-1,2,3,6-tetrahydropyridin-4-yl)-1H-benzimidazol-4-carboxylic acid amide radical level in urine at 8 mg/kg, ip after 4 hrs by EPR spectroscopy. Format: ADME, organism-based. Particulars: in vivo. Also noted: dose 8 mg/kg, route intraperitoneal. In short, it runs like this: (§2)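 Male Wistar rats (290–350 g, n = 3/group) were housed singly in metabolic cages and given a single ip dose of the HCl salt dissolved in 1.0 mL 0.9% NaCl. Urine was collected before dosing and from injection to 4 h. Untreated urine was measured by X-band EPR in 50 µL glass capillaries to give the radical concentration.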

In series [5] the test system is Rattus norvegicus. Briefly: Metabolic stability in Wistar rat assessed as 2-(1-oxyl-2,2,6,6-tetramethyl-1,2,3,6-tetrahydropyridin-4-yl)-1H-benzimidazol-4-carboxylic acid amide radical level in urine at 8 mg/kg, ip after 4 hrs by EPR spectroscopy in presence of PbO2. Format: ADME, organism-based. More on the design: dose 8 mg/kg, route intraperitoneal. Particulars: in vivo. In short, it runs like this: (§3)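 Male Wistar rats (290–350 g, n = 3/group) were housed singly in metabolic cages and given a single ip dose of the HCl salt in 1.0 mL 0.9% NaCl. For urine collected from 0 to 4 h, 50 mg PbO2 was added per 1 mL, vortexed 1 min and left 10 min. This oxidizes hydroxylamine to nitroxide. A 50 µL portion of supernatant was then measured by X-band EPR.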

Series [6] is described as follows: Toxicity in ip dosed C57BL/6 mouse assessed as mortality measured every 24 hrs for 14 days. The format is organism-based. Particulars: in vivo. In short, it runs like this: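 C57BL/6 mice, groups of eight, given a single intraperitoneal injection of […]. Animals were watched for respiratory, digestive and neurological changes. Deaths were counted every 24 h for 14 days. Animals were kept under standard conditions with tap water and chow ad libitum.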

Series [7] relates to Rattus norvegicus. Briefly: Metabolic stability in Wistar rat assessed as nitroxide metabolite level in urine at 8 mg/kg, ip after 4 hrs by EPR spectroscopy. Also noted: dose 8 mg/kg, route intraperitoneal. The format is ADME, organism-based. The note with it: in vivo. The procedure, abridged:
as §2

The test system of series [8] is Rattus norvegicus. Put plainly: Metabolic stability in Wistar rat assessed as nitroxide metabolite level in urine at 8 mg/kg, ip after 4 hrs by EPR spectroscopy in presence of PbO2. More on the design: dose 8 mg/kg, route intraperitoneal. The note with it: in vivo. Format: ADME, organism-based. The procedure, abridged: as §3

SMILES strings stand for the structures. Activity calls are given as the source filed them. The rule behind the calls is not given here.

Chain of Poly [ADP-ribose] polymerase 1 (P27008 whole entry): as above

The IC50 is the midpoint of a concentration-inhibition curve. For `CN1C(C)(C)C=C(c2nc3c(C(N)=O)cccc3[nH]2)C1(C)C`, the IC50 stood at 0.095 µM in the series on WRL68 and 73 µM in series [1].
As for `CC1(C)C(c2cccc(C(F)(F)F)c2)=C(c2nc3c(C(N)=O)cccc3[nH]2)C(C)(C)N1O`, the concentration for half-maximal inhibition (IC50) with WRL68 was 60.9 µM; in series [2], 0.149 µM; in series [1], 11.2 µM.
On the same counts, the results for `CC1(C)NC(C)(C)C(c2cccc3c2oc2ccccc23)=C1c1nc2c(C(N)=O)cccc2[nH]1` are 0.324 µM, 1.8 µM and 5.3 µM.
For `CC1(C)C=C(CSc2nc3c(C(N)=O)cccc3[nH]2)CC(C)(C)N1`, in that order: 5.57 µM, 4 µM and 350 µM.
For `CC1(C)NC(C)(C)c2cc(-c3nc4c(C(N)=O)cccc4[nH]3)ncc21`, in that order: 0.08 µM, 0.47 µM and 150 µM.
With `CC1(C)C(c2ccccc2)=C(c2nc3c(C(N)=O)cccc3[nH]2)C(C)(C)N1O`, the 50% inhibitory concentration (IC50) in the series on WRL68 came out at 0.24 µM; in series [2], 1.5 µM; in series [1] it was 1.25 µM.
On the same counts, the results for `CC(C)NC(=O)c1cccc2[nH]c(C3=CC(C)(C)NC3(C)C)nc12` are 56.7 µM, 10 µM and 2.3 µM.
On the same counts, the results for `CC1(C)C=C(Cn2cnc3c(C(N)=O)cccc32)C(C)(C)N1O` are 1.99 µM, 10 µM and 1.8 µM.
Turning to `CC1(C)C=C(COc2ccc(-c3nc4c(C(N)=O)cccc4[nH]3)cc2)C(C)(C)N1`, the concentration for half-maximal inhibition (IC50) is 1.61 µM in the series with WRL68 and 4.3 µM in series [1].
For the compound `CC1(C)C=C(c2nc3cc(C(N)=O)ccc3[nH]2)CC(C)(C)N1O`, the figures for the IC50 (in the series on WRL68; in series [1]) were 28.3 µM and 170 µM, respectively. In addition, in series [3], the result was inactive.
Regarding `CC1(C)C=C(CSc2nc3c(C(N)=O)cccc3[nH]2)CC(C)(C)N1O`, the IC50 with WRL68 was found to be 12.7 µM; in [2], 5 µM; in series [1] it was 180 µM.
As for `CC1(C)NC(C)(C)C(c2nc3c(C(N)=O)cccc3[nH]2)=C1c1cccc(C(F)(F)F)c1`, the IC50 stood at 32 µM in the series with WRL68 and 13.4 µM in [1].
`CC1(C)NC(C)(C)c2cc(-c3nc4c(C(N)=O)cccc4[nH]3)ccc21`: the concentration for half-maximal inhibition (IC50) in the series on WRL68 was 0.19 µM; in series [2], 0.45 µM; in [1], 140 µM.
For `CC1(C)C=C(c2nc3c(C(N)=O)cccc3[nH]2)CC(C)(C)N1O`, the half-inhibitory concentration (IC50) turned out to be 15.6 µM in the series with WRL68, 0.026 µM in [2] and 9.6 µM in series [1]. In addition, the figures for the Activity with Rattus norvegicus [4] and in the series with Rattus norvegicus [5] were 0.7 nM and 1.7 nM, respectively.
Regarding `CON1C(C)(C)C=C(c2nc3c(C(N)=O)cccc3[nH]2)C1(C)C`, the values for the IC50 (in the series with WRL68; in [1]) were 0.0094 µM and 113 µM, respectively.
In general, LD50 refers to the dose expected to kill half of the subjects tested. As for `CC1(C)C=C(c2nc3c(C(N)=O)cccc3[nH]2)C(C)(C)N1`, the IC50 with WRL68 worked out at 0.62 µM; in [1] it was 2.1 µM. Also, the LD50 at 336 h in [6] stood at 620 mg/kg.
As for `CC1(C)C=C(c2ccc(-c3nc4c(C(N)=O)cccc4[nH]3)cc2)C(C)(C)N1O`, the 50% inhibitory concentration (IC50) is 0.033 µM in the series on WRL68, 0.078 µM in series [2] and 7.2 µM in series [1].
`CC1(C)C=C(c2nc3cc(C(N)=O)ccc3[nH]2)CC(C)(C)N1`: the outcome in [3] was inactive. For the same compound, in series [1], the IC50 worked out at 45 µM.
With `COC(=O)[C@@H]1[C@@H](c2nc3c(C(N)=O)cccc3[nH]2)C(C)(C)NC1(C)C`, the half-maximal inhibitory concentration (IC50) in the series with WRL68 amounted to 0.33 µM; in series [2], 0.216 µM; in series [1], 3.1 µM.
For `CC1(C)C(Br)=C(c2nc3c(C(N)=O)cccc3[nH]2)C(C)(C)N1O`, in that order: 8.21 µM, 0.201 µM and 2.8 µM.
On to `COC(=O)[C@@H]1[C@@H](c2nc3c(C(N)=O)cccc3[nH]2)C(C)(C)N(O)C1(C)C`, for which the IC50 with WRL68 is 11.1 µM; in [1], 0.9 µM.
`CC1(C)C=C(COc2ccc(-c3nc4c(C(N)=O)cccc4[nH]3)cc2)C(C)(C)N1O`: the results for the IC50 (in the series on WRL68; in series [2]; in series [1]) were 1.61 µM, 0.564 µM and 13.2 µM, respectively.
Turning to `CC1(C)C=C(c2nc3ccccc3[nH]2)CC(C)(C)N1`, in [3], the outcome was inactive. The concentration for half-maximal inhibition (IC50) in series [1] turned out to be 5.5 µM.
Consider `COc1cc(-c2nc3c(C(N)=O)cccc3[nH]2)ccc1OCC1=CC(C)(C)N(O)C1(C)C`, for which the concentration for half-maximal inhibition (IC50) with WRL68 worked out at 10.1 µM; in [2] it was 0.472 µM; in series [1] it was 14.1 µM.
On to `CC1(C)NC(C)(C)C(c2nc3c(C(N)=O)cccc3[nH]2)=C1Br`, for which the IC50 came out at 3.51 µM in the series on WRL68 and 3.4 µM in [1].
For `CC1(C)C=C(CSc2nc3c(C(N)=O)cccc3[nH]2)C(C)(C)N1O`, the values for the IC50 (in the series with WRL68; in series [2]; in series [1]) were 20.9 µM, 6 µM and 200 µM, respectively.
Regarding `CC1(C)NC(C)(C)C(c2nc3c(C(N)=O)cccc3[nH]2)=C1c1ccccc1`, the IC50 with WRL68 came to 3.98 µM; in series [1], 0.38 µM.
With `CC1(C)c2cc(-c3nc4c(C(N)=O)cccc4[nH]3)sc2C(C)(C)N1O`, the values for the concentration for half-maximal inhibition (IC50) (in the series on WRL68; in series [2]; in series [1]) were 40 µM, 3.4 µM and 27 µM, respectively.
In the case of `CC1(C)C=C(c2ccc(-c3nc4c(C(N)=O)cccc4[nH]3)cc2)C(C)(C)N1`, the IC50 is 0.341 µM with WRL68 and 4.5 µM in [1].
`CC1(C)C(c2nc3c(C(N)=O)cccc3[nH]2)=C(c2cccc3c2oc2ccccc23)C(C)(C)N1O`: the half-inhibitory concentration (IC50) in the series with WRL68 was determined as 26.8 µM; in series [2] it was 1.8 µM; in [1], 5.3 µM.
With `CC1(C)NC(C)(C)c2sc(-c3nc4c(C(N)=O)cccc4[nH]3)cc21`, the IC50 in the series on WRL68 was 6.92 µM; in series [1], 10.5 µM.
In the case of `CC(=O)N1C(C)(C)C=C(c2nc3c(C(N)=O)cccc3[nH]2)C1(C)C`, the half-inhibitory concentration (IC50) in the series with WRL68 worked out at 3.15 µM; in [1], 81 µM.
Consider `CC(C)NC(=O)c1cccc2[nH]c(C3=CC(C)(C)N(O)C3(C)C)nc12`, for which the half-inhibitory concentration (IC50) with WRL68 turned out to be 3.35 µM; in series [2], 10 µM; in series [1] it was 2.1 µM.
For `CC1(C)C=C(CSc2nc3c(C(N)=O)cccc3[nH]2)C(C)(C)N1`, in that order: 3.14 µM, 3 µM and 200 µM.
For `CC1(C)C=C(c2nc3c(C(N)=O)cccc3[nH]2)CC(C)(C)N1O.Cl`, the Activity worked out at 87 nM in the series with Rattus norvegicus [7] and 116 nM with Rattus norvegicus [8].
Regarding `COc1cc(-c2nc3c(C(N)=O)cccc3[nH]2)ccc1OCC1=CC(C)(C)NC1(C)C`, the 50% inhibitory concentration (IC50) came out at 0.101 µM in the series with WRL68 and 3.8 µM in [1].
Turning to `CC1(C)C=C(c2nc3c(C(N)=O)cccc3[nH]2)CC(C)(C)N1`, the half-maximal inhibitory concentration (IC50) in the series on WRL68 came out at 0.098 µM; in series [1] it was 1.6 µM. The 50% lethal dose (LD50) at 336 h in [6] was 740 mg/kg.
